Source: article PMC11077555 (Chemical Science, 2024)
Where “and” joins values, the source holds several entries; their conditions need not be identical. Equal values may be shown once. One block for each compound: values may come before it.

Tests used:
[1] = biological target: human recombinant PSMA (Homo sapiens, UniProt Q04609); experiment: Fluorescence polarization; type: binding
[2] = biological target: human recombinant GCPIII (Homo sapiens, UniProt Q9Y3Q0); experiment: Fluorescence polarization; type: binding; details: for Kd: KD,GCPIII; for Kd / affinity against GCPIII (in words): off-DNA FP; for fold selectivity (fold higher dissociation constant towards GCPIII): compared to the original HIT3
Chain of human recombinant GCPIII (Q9Y3Q0 whole entry): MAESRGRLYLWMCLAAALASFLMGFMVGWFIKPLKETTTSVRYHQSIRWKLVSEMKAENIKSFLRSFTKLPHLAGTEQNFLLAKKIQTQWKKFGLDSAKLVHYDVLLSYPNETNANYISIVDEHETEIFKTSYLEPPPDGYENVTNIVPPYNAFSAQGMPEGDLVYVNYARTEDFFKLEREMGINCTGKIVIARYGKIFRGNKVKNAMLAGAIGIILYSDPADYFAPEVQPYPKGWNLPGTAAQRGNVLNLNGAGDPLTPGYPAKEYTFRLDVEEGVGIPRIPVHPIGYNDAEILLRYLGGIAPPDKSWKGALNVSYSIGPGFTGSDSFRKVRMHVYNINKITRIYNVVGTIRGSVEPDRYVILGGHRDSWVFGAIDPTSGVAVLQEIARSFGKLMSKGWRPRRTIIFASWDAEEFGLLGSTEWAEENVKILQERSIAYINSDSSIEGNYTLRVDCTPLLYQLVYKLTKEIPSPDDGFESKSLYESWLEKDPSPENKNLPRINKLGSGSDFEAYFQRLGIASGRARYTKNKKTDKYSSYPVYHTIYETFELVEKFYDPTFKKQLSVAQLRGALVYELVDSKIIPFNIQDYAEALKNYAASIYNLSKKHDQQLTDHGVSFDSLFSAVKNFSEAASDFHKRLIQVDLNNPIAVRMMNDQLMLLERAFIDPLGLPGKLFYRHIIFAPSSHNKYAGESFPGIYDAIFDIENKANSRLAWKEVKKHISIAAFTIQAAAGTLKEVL

[3] = test system: HT1080.hPSMA cells; experiment: Flow cytometry on HT1080.hPSMA cells; type: cell-based, human; details: HT1080.hPSMA vs HT1080.wt; fluorescein-labelled compounds 50-250 nM
In short: (§1)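 Fluorescein-conjugated test compounds were incubated with PSMA-positive cells (HT1080.hPSMA, LNCaP), with PSMA-negative HT1080.wt cells as reference. Cell-bound fluorescence was measured by flow cytometry to assess recognition of PSMA in a native cellular environment.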

[4] = test system: LNCaP cells; experiment: Flow cytometry on LNCaP cells; type: cell-based; details: HT1080.wt as reference
In short: as §1

[5] = test system: PSMA; details: read-out: IC50,PSMA; cited from earlier work
[6] = test system: HT1080.hPSMA tumors; experiment: Quantitative in vivo biodistribution in tumor-bearing mice; parameters: species or system BALB/c nude mice; details: 2 h after i.v., n = 3
[7] = in combination with best standard of care; cited from earlier work

Chain of human recombinant PSMA (Q04609 whole entry): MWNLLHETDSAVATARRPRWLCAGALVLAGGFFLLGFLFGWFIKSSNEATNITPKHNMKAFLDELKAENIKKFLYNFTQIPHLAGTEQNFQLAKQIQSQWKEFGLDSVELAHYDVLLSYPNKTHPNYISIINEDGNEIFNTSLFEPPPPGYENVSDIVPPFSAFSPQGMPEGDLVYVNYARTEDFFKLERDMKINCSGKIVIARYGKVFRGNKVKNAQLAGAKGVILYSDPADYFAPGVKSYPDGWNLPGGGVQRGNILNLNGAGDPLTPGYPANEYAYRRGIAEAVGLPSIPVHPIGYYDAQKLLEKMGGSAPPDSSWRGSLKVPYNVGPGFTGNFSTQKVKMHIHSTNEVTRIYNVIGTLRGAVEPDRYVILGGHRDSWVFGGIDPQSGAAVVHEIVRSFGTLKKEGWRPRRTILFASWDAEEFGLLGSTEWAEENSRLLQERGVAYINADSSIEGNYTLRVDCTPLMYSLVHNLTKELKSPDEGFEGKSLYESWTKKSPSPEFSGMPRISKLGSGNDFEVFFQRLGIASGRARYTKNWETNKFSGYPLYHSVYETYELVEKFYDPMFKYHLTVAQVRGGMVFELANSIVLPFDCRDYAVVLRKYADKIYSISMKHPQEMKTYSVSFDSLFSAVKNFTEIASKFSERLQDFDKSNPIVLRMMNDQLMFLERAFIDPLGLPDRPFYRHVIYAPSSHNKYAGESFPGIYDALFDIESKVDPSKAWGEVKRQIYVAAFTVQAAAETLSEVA

Structure (SMILES): N#Cc1cccc(C[C@H](NC(=O)c2nn(-c3ccccc3)c(=O)[nH]c2=O)C(=O)N[C@@H](Cc2ccc(CP(=O)(O)O)cc2)C(=O)N[C@@H](CCCCNC(=S)Nc2ccc3c(c2)C(=O)OC32c3ccc(O)cc3Oc3cc(O)ccc32)C(=O)O)c1 [Compound 1]
Kd [1]: 260 ± 5 nM | Kd [2]: 600 ± 3 nM

Structure (SMILES): C#CC[C@H](NC(=O)[C@@H]1C[C@@H](C2CCCCC2)CN1C(=O)CSC1CCN(C(=O)CC[C@H](NC(=O)N[C@@H](CCC(=O)O)C(=O)O)C(=O)O)CC1)C(=O)NCCOCCOCCNC(=S)Nc1ccc2c(c1)C(=O)OC21c2ccc(O)cc2Oc2cc(O)ccc21 [Compound 9]
Kd [1]: 0.9 ± 0.5 nM | fold selectivity (fold higher dissociation constant towards GCPIII) [2]: ~40 fold

Structure (SMILES): O=C(O)CC[C@H](NC(=O)N[C@@H](CCC(=O)NCCOCCOCCNC(=S)Nc1ccc2c(c1)C(=O)OC21c2ccc(O)cc2Oc2cc(O)ccc21)C(=O)O)C(=O)O [Compound 12]
binding to PSMA on cells, fluorescence shift by flow cytometry [3]: avidly bound to PSMA | binding to PSMA on cells, fluorescence shift by flow cytometry [4]: avidly bound to PSMA

Structure (SMILES): O=C(CCNS(=O)(=O)c1ccc2ccccc2c1)N[C@H]1C[C@H](C(=O)O)N(C(=O)c2nn(-c3ccccc3)c(=O)[nH]c2=O)C1 [HIT2]
binding to PSMA on cells, fluorescence shift by flow cytometry [3]: not able to interact with PSMA on tumor cells

Structure (SMILES): O=C(O)CC[C@H](NC(=O)N[C@@H](CCC(=O)O)C(=O)O)C(=O)O [HIT3, (2S,2′S)-2,2′-(carbonyldiimino)dipentanedioic acid, reference compound]
Kd [1]: 1 nM | Kd [2]: 1.2 nM and 1 nM | IC50 [5]: 47 nM

Structure (SMILES): O=C([O-])CN1CCN(CC(=O)[O-])CCN(CC(=O)NCC2CCC(C(=O)N[C@@H](Cc3ccc4ccccc4c3)C(=O)NCCCC[C@H](NC(=O)N[C@@H](CCC(=O)O)C(=O)O)C(=O)O)CC2)CCN(CC(=O)[O-])CC1.[177Lu+3] (stereo partly shown) [Pluvicto™]
Tumor (HT1080.hPSMA) uptake ([6]; 18: 1 nmol/mouse, Pluvicto 0.5 nmol/mouse, 1 MBq): 32.4 %ID/g | Kidney uptake [6]: 2.16 %ID/g | Tumor-to-organ ratio, Blood (T : B) [6]: 2079 | overall response rate [7]: 30% | overall survival [7]: 15.3 months

Next, values leading:

affinity against GCPIII (in words) [2]: no measurable affinity was detected
Structure (SMILES): O=C(O)CNC(=O)c1cc(CNC(=O)c2ccc(CNC(=O)[C@H]3C[C@H](NC(=O)CCNS(=O)(=O)c4ccc5ccccc5c4)CN3C(=O)c3nn(-c4ccccc4)c(=O)[nH]c3=O)cc2)cc(OCC(=O)N[C@@H](CCCCNC(=S)Nc2ccc3c(c2)C(=O)OC32c3ccc(O)cc3Oc3cc(O)ccc32)C(=O)O)c1 [Compound 5]

affinity against GCPIII (in words) [2]: no measurable affinity was detected
Structure (SMILES): O=C(CCNS(=O)(=O)c1ccc2ccccc2c1)N[C@H]1C[C@H](C(=O)N[C@@H](CCCCNC(=S)Nc2ccc3c(c2)C(=O)OC32c3ccc(O)cc3Oc3cc(O)ccc32)C(=O)O)N(C(=O)c2nn(-c3ccccc3)c(=O)[nH]c2=O)C1 [Compound 6]

affinity against GCPIII (in words) [2]: no measurable affinity was detected
Structure (SMILES): O=C(O)CNC(=O)c1cc(CNC(=O)c2ccc(CNC(=O)[C@H]3C[C@H](NC(=O)CCNS(=O)(=O)c4ccc5ccccc5c4)CN3C(=O)c3nn(-c4ccccc4)c(=O)[nH]c3=O)cc2)cc(OCC(=O)NCCOCCOCCNC(=S)Nc2ccc3c(c2)C(=O)OC32c3ccc(O)cc3Oc3cc(O)ccc32)c1 [Compound 7]

Kd [1]: > 10000 nM | affinity against GCPIII (in words) [2]: no measurable affinity was detected
Structure (SMILES): O=C(CCNS(=O)(=O)c1ccc2ccccc2c1)N[C@H]1C[C@H](C(=O)NCCOCCOCCNC(=S)Nc2ccc3c(c2)C(=O)OC32c3ccc(O)cc3Oc3cc(O)ccc32)N(C(=O)c2nn(-c3ccccc3)c(=O)[nH]c2=O)C1 [Compound 8, (2R,4S) -N-(2-(2-(2-(3-(3',6'-dihydroxy-3-oxo-3H-spiro[isobenzofuran-1,9'-xanthen]-5-yl)thioureido)ethoxy)ethoxy)ethyl)-1-(3,5-dioxo-2-phenyl-2,3,4,5-tetrahydro-1,2,4-triazine-6-carbonyl)-4-(3-(naphthalene-2-sulfonamido)propanamido)pyrrolidine-2-carboxamide]

Kd [1]: 1.3 ± 0.7 nM | fold selectivity (fold higher dissociation constant towards GCPIII) [2]: ~40 fold
Structure (SMILES): C#CC[C@@H](NC(=O)[C@@H]1C[C@@H](C2CCCCC2)CN1C(=O)CSC1CCN(C(=O)CC[C@H](NC(=O)N[C@@H](CCC(=O)O)C(=O)O)C(=O)O)CC1)C(=O)NCCOCCOCCNC(=S)Nc1ccc2c(c1)C(=O)OC21c2ccc(O)cc2Oc2cc(O)ccc21 [Compound 10]
